Experimental data published in PMC6247954 (Cell, 2018).

Tests used:
[1] = system: YB5 cells (silenced CMV-GFP); test: GFP reactivation in YB5 measured by flow cytometry; type: cell-based, human; settings: for GFP reactivation by GSK-3 inhibitors: YB5, multiple doses, single exposure for four days
[2] = system: YB5 cells; test: Time-course RNA-seq in YB5; type: cell-based, human; settings: after excluding genes downregulated at 2hr/4hr
[3] = system: YB5 cells; test: qPCR of hypermethylated silenced genes in YB5; type: cell-based, human; settings: for reactivation of SYNE1 and MGMT: YB5, 24hr treatment, qPCR
[4] = molecular target: GSK-3α (Homo sapiens, UniProt P49840); test: Kinome screening of 250 kinases at 1μM; type: biochemical
Chain of GSK-3α (P49840 whole entry): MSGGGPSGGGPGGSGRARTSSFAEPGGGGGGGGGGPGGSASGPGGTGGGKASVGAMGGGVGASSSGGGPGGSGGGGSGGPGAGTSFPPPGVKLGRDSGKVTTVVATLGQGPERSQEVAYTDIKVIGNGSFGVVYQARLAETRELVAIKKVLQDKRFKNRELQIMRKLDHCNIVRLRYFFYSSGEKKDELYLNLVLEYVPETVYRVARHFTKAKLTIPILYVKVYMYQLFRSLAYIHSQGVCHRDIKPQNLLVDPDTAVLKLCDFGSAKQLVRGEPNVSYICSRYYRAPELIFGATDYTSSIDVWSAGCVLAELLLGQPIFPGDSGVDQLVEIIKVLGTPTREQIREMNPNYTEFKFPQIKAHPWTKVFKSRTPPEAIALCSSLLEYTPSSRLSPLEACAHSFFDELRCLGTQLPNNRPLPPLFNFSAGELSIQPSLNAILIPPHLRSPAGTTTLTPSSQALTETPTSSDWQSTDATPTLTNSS
In short: (§1)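 Kinase assays were run by a contract lab on a microfluidic mobility-shift platform. Each target kinase was incubated with fluorescently labelled substrate and test compound in a standardized reaction mixture.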

[5] = molecular target: CDK9/CyclinT1 (Homo sapiens, UniProt P50750); test: Isotope kinase activity assay with recombinant CDK9/CyclinT1 and BRG1; type: biochemical; settings: 1μM inhibitor, 32γ-ATP
Chain of CDK9/CyclinT1 (P50750 whole entry): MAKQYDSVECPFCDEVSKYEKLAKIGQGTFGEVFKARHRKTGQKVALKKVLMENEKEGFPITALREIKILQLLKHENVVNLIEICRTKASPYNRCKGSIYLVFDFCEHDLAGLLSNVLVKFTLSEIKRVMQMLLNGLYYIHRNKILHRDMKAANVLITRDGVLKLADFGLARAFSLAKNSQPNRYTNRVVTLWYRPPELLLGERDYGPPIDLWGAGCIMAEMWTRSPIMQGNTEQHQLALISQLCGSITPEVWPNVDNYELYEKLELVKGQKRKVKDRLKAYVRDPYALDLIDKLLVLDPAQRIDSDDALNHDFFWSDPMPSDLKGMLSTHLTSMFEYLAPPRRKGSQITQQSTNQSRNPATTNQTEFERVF
Chain of CDK9/CyclinT1 (O60563 whole entry partner): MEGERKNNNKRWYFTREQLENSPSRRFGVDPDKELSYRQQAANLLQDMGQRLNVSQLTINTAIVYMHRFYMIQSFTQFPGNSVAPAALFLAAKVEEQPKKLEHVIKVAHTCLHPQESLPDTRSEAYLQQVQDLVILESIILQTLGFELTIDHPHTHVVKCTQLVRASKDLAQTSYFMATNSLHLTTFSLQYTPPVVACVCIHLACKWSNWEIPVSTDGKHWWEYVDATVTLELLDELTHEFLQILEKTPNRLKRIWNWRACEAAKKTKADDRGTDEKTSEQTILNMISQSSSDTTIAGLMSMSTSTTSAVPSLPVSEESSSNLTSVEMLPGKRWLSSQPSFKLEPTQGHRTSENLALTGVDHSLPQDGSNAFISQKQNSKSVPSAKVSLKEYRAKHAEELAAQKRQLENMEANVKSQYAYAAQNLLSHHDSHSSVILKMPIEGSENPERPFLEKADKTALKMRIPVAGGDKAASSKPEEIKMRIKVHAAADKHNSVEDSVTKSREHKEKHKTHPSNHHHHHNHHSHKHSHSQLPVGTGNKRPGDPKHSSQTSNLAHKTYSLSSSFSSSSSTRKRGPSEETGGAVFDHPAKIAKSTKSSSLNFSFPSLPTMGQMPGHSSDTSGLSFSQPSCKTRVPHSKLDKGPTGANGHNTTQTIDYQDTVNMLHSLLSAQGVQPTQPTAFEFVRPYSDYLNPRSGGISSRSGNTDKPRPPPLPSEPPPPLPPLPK
In short: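 Recombinant active full-length CDK9/Cyclin T1 (1.2 μg) pre-incubated 15 min with or without 1μM test compound. Purified BRG1 (0.8 μg) then added, 1 hr at 30 °C in KAS buffer containing 5μCi/μl 32γ-ATP. Reaction stopped by heating at 65 °C for 5 min.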

[6] = molecular target: GSK-3β (Homo sapiens, UniProt P49841); test: Kinome screening of 250 kinases at 1μM; type: biochemical
Chain of GSK-3β (P49841 whole entry): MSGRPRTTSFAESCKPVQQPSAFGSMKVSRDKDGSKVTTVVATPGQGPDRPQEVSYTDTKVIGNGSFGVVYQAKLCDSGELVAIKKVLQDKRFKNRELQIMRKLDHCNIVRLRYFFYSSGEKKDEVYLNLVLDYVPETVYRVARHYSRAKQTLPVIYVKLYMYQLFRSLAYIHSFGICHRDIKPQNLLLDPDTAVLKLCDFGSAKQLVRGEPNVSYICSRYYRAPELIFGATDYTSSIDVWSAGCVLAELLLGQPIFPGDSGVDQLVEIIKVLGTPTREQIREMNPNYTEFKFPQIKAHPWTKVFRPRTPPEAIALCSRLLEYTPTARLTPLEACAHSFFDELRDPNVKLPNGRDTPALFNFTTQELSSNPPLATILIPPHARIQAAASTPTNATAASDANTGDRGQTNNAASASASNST
In short: as §1

[7] = system: cancer cell lines vs normal lung fibroblast (IMR90); test: Anti-proliferation assay; type: cell-based, human; settings: four days after one-time exposure; 5μM HH1 or 0.1μM MC180295
In short: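 Cells seeded in 96-well plates at 40% confluency. Medium refreshed next day, test compound added directly, then cultured two more days at 37°C. Drug-free medium on day four. Cells trypsinised on day 5, mixed 1:1 with trypan blue and counted on an automated counter. Each sample counted at least three times and averaged; triplicate wells per condition.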

[8] = system: pSer2 of RNAPII CTD (CDK9 target); test: Western Blot of CDK substrates after MC180295 treatment; type: cell-based; settings: 2hrs treatment
[9] = system: substrates of CDK4/6; test: as above; type: cell-based; settings: 2hrs treatment
[10] = system: YB5; test: Cell cycle analysis by propidium iodide staining; type: cell-based, human; settings: four days after single exposure
In short: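 YB5 cells received a single drug dose 24 h after seeding, with drug-free medium replaced three days later. They were analysed four days after treatment by propidium iodide staining and FACSCalibur flow cytometry. Sub-G1 fraction was taken as the apoptotic proportion. N=3.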

[11] = system: GFP and GLDC expression in tumors; test: Pharmacodynamics study in NSG mice; type: in vivo; settings: two-week every other day treatment, qPCR
In short: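 Six gender-matched 8–10-week-old NSG mice randomised to vehicle or drug. 2×10^6 cells injected into the flank. 20mg/kg test compound given i.p. every other day for two weeks, starting when tumours were palpable 9 days after engraftment. Tumours homogenised, total mRNA extracted, expression measured by qPCR; N=3, mean+SEM, Student's t-test.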

[12] = system: panel of 250 kinases; test: Kinome screening of 250 kinases at 1μM; type: biochemical, human
In short: as §1

[13] = system: CDK1/2 substrates; test: Western Blot of CDK substrates after MC180295 treatment; type: cell-based; settings: 2hrs treatment
[14] = system: HL60 cell line; test: HL60 differentiation; type: cell-based, human; settings: single dose exposure for four days
In short: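 HL60 cells received one dose 24 h after seeding, drug-free medium on day 3, and analysis on day 4. Cells were washed and stained with PI plus FITC-CD11b or isotype IgG, then read on a Guava flow cytometer. Positive controls were 1μM ATRA and 1.25% DMSO.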

[15] = system: SW48-luc cells; test: i.p. SW48-luc model in NSG mice; type: in vivo
In short: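 SW48 cells transfected with ffluc2-eGFP, GFP-positive cells sorted one week later and expanded. Cells injected i.p. into male and female age- and gender-matched NSG mice. Once tumour burden was seen by bioluminescence, mice randomised to 5–20mg/kg test compound or solvent i.p. every other day (3 vehicle, 5 treated). Imaged 5 min after i.p. D-luciferin. Endpoint: natural death or ascites; survival by log-rank (Mantel-Cox).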

[16] = system: YB5 and HCT116; test: Soft agar colony formation assay; type: cell-based, human; settings: single dose pre-exposure for four days
In short: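 Cells were pretreated with a range of test compound concentrations, kept in drug for two more days, and switched to drug-free medium the day before seeding (four days total). 1000 cells were plated in Noble agar with 2x medium (20% FBS, 2% penicillin/streptomycin). Plates were grown two weeks at 37°C, then stained with 0.005% crystal violet in 10% EtOH.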

[17] = system: SW48; test: s.c. SW48 xenograft model in NSG mice; type: in vivo
In short: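 2×10^6 SW48 cells injected s.c. into the flank of randomly assigned, gender-matched 8–10-week-old NSG mice. Once tumours were palpable, 20mg/kg test compound or vehicle given i.p. every other day, for 10 weeks. Tumour size measured by caliper (mean+SEM, Student's t-test); survival recorded in days.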

[18] = system: human T lymphocytes; test: Humanized PBMC NSG mice; type: in vivo; settings: 10 mg/kg or 20 mg/kg for 14 days
[19] = system: ID8; test: ID8-VEGF-Defensin syngeneic ovarian cancer mouse model; type: in vivo
In short: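 Female C57BL/6NHsd mice aged 7–8 weeks were injected i.p. with 2.5×10^5 ID8-VEGF-Defensin mouse ovarian cancer cells. From day 3, test compound (1 or 10 mg/kg) or vehicle (5% DMSO in PBS) was given i.p. every 3 days for the whole experiment. Groups were randomly assigned.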

[20] = system: CDK4; settings: read-out: IC50 for CDK4; ref Asghar et al., 2015; cited from earlier work
[21] = system: CDK9; settings: read-out: IC50 for CDK9; ref Asghar et al., 2015; cited from earlier work
[22] = system: CDK1; settings: read-out: IC50 for CDK1; ref Asghar et al., 2015; cited from earlier work

Cc1c[nH]c(-c2cnc(NCCNc3ccc(C#N)cn3)nc2-c2ccc(Cl)cc2Cl)n1 [CHR99021]
GFP reactivation by GSK-3 inhibitors [1]: no GFP reactivation

Nc1ncn([C@H]2C[C@H](O)[C@@H](CO)O2)c(=O)n1 [DAC, decitabine]
silenced genes (RPKM < 0.31) up [2]: 1238 genes | time to reactivation of hypermethylated genes ([3]; YB5, daily 100nM, for most genes): at least 24 hrs

[Cl-].[Li+] [LiCl]
GFP reactivation by GSK-3 inhibitors [1]: no GFP reactivation

Nc1nc(N[C@H]2CC3CCC2C3)sc1C(=O)c1ccccc1[N+](=O)[O-] (stereo partly drawn) [MC180295, (4-amino-2-(((2S)-bicyclo[2.2.1]heptan-2-yl)amino)thiazol-5-yl)(2-nitrophenyl)methanone]
inhibition of GSK-3α [4]: inhibited | phosphorylation of RNA-Pol-ll CTD, BRG1 and CDK9 by CDK9 [5]: unphosphorylated after CDK9 inhibition | inhibition of GSK-3β [6]: inhibited | reduction of proliferation, cancer cells compared to IMR90 [7]: more effective in reducing proliferation of cancer cells | dephosphorylation of Ser2 (pSer2) [8]: dephosphorylated at nanomolar doses | effect on substrates of CDK4/6 [9]: only affected at substantially higher doses | cell cycle arrest [10]: no cell cycle arrest | sub-G1 subpopulation [10]: an increase in the sub-G1 subpopulation | reactivation of GFP and GLDC in tumors [11]: reactivated GFP and GLDC in a dose dependent manner | selectivity within the human kinome [12]: highly selective against CDKs | effect on CDK1/2 substrates [13]: not affected at all | induction of differentiation marker CD11b [14]: significant induction | body weights ([15]; every other day treatment): did not affect body weights | survival of the mice ([15]; i.p. every other day, log-rank test): significantly extend survival | reduction of colony formation in soft agar [16]: 30–80% | mouse survival ([17]; 20mg/kg i.p. qod): improved mouse survival | toxicity as measured by body weight ([17]; 20mg/kg qod): without causing overt toxicity | tumor growth ([17]; 20mg/kg qod): tumors grew slower | killing of human T lymphocytes in vivo [18]: did not kill human T lymphocytes | ratio of CD4 and CD8 T cells in vivo [18]: did not affect the ratio of CD4 and CD8 T cells | GFP+ cells ([1]; YB5, 500nM, four days after single dose): ~ 60% | concentration active for GFP reactivation ([1]; YB5, four days after single dose): 50 nM

O=C(/C=C/N1C[C@H]2C[C@@H]1CN2c1ccccn1)c1ccccc1O [PFI-3]
effect on GFP activation by CDK9 inhibitors ([1]; YB5, 72hr daily pretreatment followed by 24hr co-treatment with HH1 or iCDK9): inhibited GFP activation by CDK9 inhibitors in a dose-dependent manner

CC(C)(C)c1cnc(CSc2cnc(NC(=O)C3CCNCC3)s2)o1 [SNS-032]
survival ([19]; 10mg/kg): extended survival | tumor burden (ascites fluid) ([19]; 10mg/kg): reduced tumor burden | activated dendritic cells (CD80/CD86+ and CD11c/MHCII+) in the tumor microenvironment ([19]; flow cytometry of ascites): increased populations of activated dendritic cells | immune cells (CD45+) and T cells (CD3+) in the tumor microenvironment ([19]; flow cytometry of ascites): increased populations of immune cells (CD45+) and T cells (CD3+) | tumor growth ([17]; 20mg/kg qod): tumors grew slower

CN1CC[C@H](c2c(O)cc(O)c3c(=O)cc(-c4ccccc4Cl)oc23)[C@H](O)C1 [flavopiridol]
IC50 [20]: […] | phosphorylation of RNA-Pol-ll CTD, BRG1 and CDK9 by CDK9 [5]: unphosphorylated after CDK9 inhibition | IC50 [21]: […] | reactivation of SYNE1 and MGMT [3]: led to gene reactivation | IC50 [22]: […]

NC1CCC(Nc2cc(-c3cccc(NCc4cccc(F)c4)n3)c(Cl)cn2)CC1 (centres unmarked) [iCDK9]
reactivation of SYNE1 and MGMT [3]: led to gene reactivation
